Laboratory results: ChEMBL document CHEMBL3526063, “Metabolism and pharmacokinetics of JM6 in mice: JM6 is not a prodrug for Ro-61-8048” (Drug Metab Dispos, 2012)

Assays:
[1] = AUClast in C57BL/6N mouse at 0.05 mg/kg, po administered via gavage by LC-MS/MS analysis; type: ADME, organism-based; design: time 0 - last, dose 0.05 mg/kg, route oral; conditions: plasma
Outline: (§1)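 Male C57BL/6N mice were dosed by oral gavage at 10 mL/kg with a fine suspension in 10% hydroxypropyl-β-cyclodextrin in 50 mM phosphate buffer, pH 7. Plasma was taken at non-serial time points (n=3 per time point), extracted with 0.1% formic acid in acetonitrile containing diclofenac as internal standard, and quantified by UPLC-MS/MS. Composite non-compartmental parameters came from mean concentrations; AUClast by linear trapezoid, kel from at least three terminal points.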

[2] = AUC(infinity) in C57BL/6N mouse at 0.05 mg/kg, po administered via gavage by LC-MS/MS analysis; type: ADME, organism-based; design: time infinity, dose 0.05 mg/kg, route oral; conditions: plasma; outline: as §1
[3] = test system: Mus musculus; test: Dose normalised AUC in C57BL/6N mouse at 0.05 mg/kg, po administered via gavage by LC-MS/MS analysis; type: ADME, organism-based; design: dose 0.05 mg/kg, route oral; conditions: in vivo; outline: as §1
[4] = test system: Mus musculus; test: Dose normalised Cmax in C57BL/6N mouse at 0.05 mg/kg, po administered via gavage by LC-MS/MS analysis; type: ADME, organism-based; design: dose 0.05 mg/kg, route oral; conditions: in vivo; outline: as §1
[5] = Half life in C57BL/6N mouse at 0.05 mg/kg, po administered via gavage by LC-MS/MS analysis; type: ADME, organism-based; design: dose 0.05 mg/kg, route oral; conditions: in vivo; outline: as §1
[6] = Metabolic stability in mouse liver microsomes assessed as intrinsic clearance at 5 uM after 5 to 40 mins by LC-MS/MS analysis; type: ADME; conditions: read-out: CLH
[7] = biological target: Kynurenine 3-monooxygenase (Rattus norvegicus, UniProt O88867); test: Inhibition of Wistar rat KMO assessed as 3-hydroxykynurenine formation preincubated for 5 mins using 100 uM kynurenine as substrate by LC-MS/MS analysis in presence of 3 mg/ml plasma protein
Sequence of Kynurenine 3-monooxygenase (Rattus norvegicus, UniProt O88867) (O88867 whole entry): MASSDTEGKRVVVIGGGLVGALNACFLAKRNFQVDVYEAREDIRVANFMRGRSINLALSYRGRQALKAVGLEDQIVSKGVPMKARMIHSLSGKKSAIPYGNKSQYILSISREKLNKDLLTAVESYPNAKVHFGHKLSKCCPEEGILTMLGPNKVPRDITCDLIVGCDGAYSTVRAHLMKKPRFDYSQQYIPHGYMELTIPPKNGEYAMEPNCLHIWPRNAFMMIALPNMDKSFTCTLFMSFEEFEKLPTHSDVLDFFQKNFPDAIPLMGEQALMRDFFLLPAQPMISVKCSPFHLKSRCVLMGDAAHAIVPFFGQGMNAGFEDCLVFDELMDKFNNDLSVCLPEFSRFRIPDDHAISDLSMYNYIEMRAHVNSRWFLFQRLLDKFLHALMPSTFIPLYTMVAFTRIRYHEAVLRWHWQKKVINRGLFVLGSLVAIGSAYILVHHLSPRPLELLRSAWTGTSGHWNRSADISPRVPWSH
Outline: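 KMO from Wistar rat liver (0.3 mg protein/ml) preincubated 5 min at 25°C with compound plus 3 mg/mL plasma protein in 100 mM potassium phosphate pH 7.4, 200 µM NADPH, G6PDH regenerating system. Started with 100 µM kynurenine, 40 min, stopped with TCA; 3-hydroxykynurenine by LC-MS/MS. 8-point 3-fold dilutions; triplicates, ≥2 runs.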

[8] = biological target: Kynurenine 3-monooxygenase (Homo sapiens, UniProt O15229); test: Inhibition of human KMO assessed as 3-hydroxykynurenine formation preincubated for 5 mins using 100 uM kynurenine as substrate by LC-MS/MS analysis in presence of 3 mg/ml plasma protein
Sequence of Kynurenine 3-monooxygenase (Homo sapiens, UniProt O15229) (O15229 whole entry): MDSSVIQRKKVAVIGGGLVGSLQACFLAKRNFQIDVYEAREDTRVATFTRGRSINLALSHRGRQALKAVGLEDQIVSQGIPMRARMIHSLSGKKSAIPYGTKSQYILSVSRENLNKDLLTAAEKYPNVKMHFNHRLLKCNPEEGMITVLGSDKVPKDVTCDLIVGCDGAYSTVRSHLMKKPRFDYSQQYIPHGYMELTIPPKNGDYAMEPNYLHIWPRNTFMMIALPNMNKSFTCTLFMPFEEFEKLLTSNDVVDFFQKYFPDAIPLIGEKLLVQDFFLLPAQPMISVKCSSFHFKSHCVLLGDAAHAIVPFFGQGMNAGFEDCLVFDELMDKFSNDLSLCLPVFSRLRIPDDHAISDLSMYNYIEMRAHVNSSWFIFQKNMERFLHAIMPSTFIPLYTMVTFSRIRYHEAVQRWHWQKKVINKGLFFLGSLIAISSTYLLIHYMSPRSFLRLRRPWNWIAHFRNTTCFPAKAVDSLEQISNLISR
Outline: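 Liver mitochondrial KMO (mouse C57 BL/6J or human), 0.3 mg protein/mL in 100 mM potassium phosphate pH 7.4, 200 µM NADPH, NADPH-regenerating system, plus 3 mg/mL plasma protein. Compound pre-incubated 5 min at 25°C; 100 µM kynurenine started reaction for 40 min (mouse) or 60 min (human); TCA stop; 3-hydroxykynurenine by LC-MS/MS. IC50 from 8-point 3-fold series, triplicates, n≥2.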

[9] = Cmax in mouse at 25 mg/kg/day, po; type: ADME, organism-based; design: dose 25 mg/kg/day, route oral; conditions: in vivo
[10] = AUClast in C57BL/6N mouse at 5 mg/kg, iv administered as single dose by LC-MS/MS analysis; type: ADME, organism-based; design: time 0 - last, dose 5 mg/kg, route intravenous; conditions: plasma
Outline: (§2)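 Single intravenous bolus of 5 mg/kg to male C57BL/6N mice, given as a filtered 1 mg/mL solution in DMSO:PEG400:water 10:50:40 (v/v). Plasma was extracted in acidified acetonitrile with diclofenac as internal standard and analysed by UPLC-MS/MS. Non-compartmental analysis used mean concentrations (n=3 per time point), with C0 back-extrapolated from the first two samples. AUCinf = AUClast + Ct/kel.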

[11] = AUC(infinity) in C57BL/6N mouse at 5 mg/kg, iv administered as single dose by LC-MS/MS analysis; type: ADME, organism-based; design: time infinity, dose 5 mg/kg, route intravenous; conditions: plasma; outline: as §2
[12] = test system: Mus musculus; test: Dose normalised AUC in C57BL/6N mouse at 5 mg/kg, iv administered as single dose by LC-MS/MS analysis; type: ADME, organism-based; design: dose 5 mg/kg, route intravenous; conditions: in vivo; outline: as §2
[13] = Plasma clearance in C57BL/6N mouse at 5 mg/kg, iv administered as single dose by LC-MS/MS analysis; type: ADME, organism-based; design: dose 5 mg/kg, route intravenous
Outline: (§3)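 Male C57BL/6N mice given 5 mg/kg iv bolus as 1 mg/mL filtered solution in DMSO:PEG400:water 10:50:40. Plasma extracted with acidified acetonitrile (diclofenac IS), analysed by LC-MS/MS. Composite non-compartmental parameters from mean concentrations (n=3 per time point); C0 back-extrapolated from first two points; kel from at least last three concentrations.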

[14] = Volume of distribution at steady state in C57BL/6N mouse at 5 mg/kg, iv administered as single dose by LC-MS/MS analysis; type: ADME, organism-based; design: dose 5 mg/kg, route intravenous; conditions: in vivo, read-out: Vdss; outline: as §3
[15] = Mean residence time in C57BL/6N mouse at 5 mg/kg, iv administered as single dose by LC-MS/MS analysis; type: ADME, organism-based; design: dose 5 mg/kg, route intravenous; conditions: in vivo; outline: as §3
[16] = test system: Mus musculus; test: Cmax in C57BL/6N mouse at 10 mg/kg, po administered via gavage containing <0.4% Ro-61-8048 by LC-MS/MS analysis; type: ADME, organism-based; design: dose 10 mg/kg, route oral; conditions: in vivo; outline: as §1
[17] = test system: Mus musculus; test: Tmax in C57BL/6N mouse at 10 mg/kg, po administered via gavage containing <0.4% Ro-61-8048 by LC-MS/MS analysis; type: ADME, organism-based; design: dose 10 mg/kg, route oral; conditions: in vivo
Outline: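 Male C57BL/6N mice dosed by oral gavage (10 mL/kg) as fine suspensions in 10% hydroxypropyl-β-cyclodextrin in 50 mM phosphate buffer pH 7; dose formulations verified by LC-MS/MS. Plasma analysed by LC-MS/MS; composite non-compartmental parameters from mean concentrations (n=3 per time point), C0 set to zero. %F = dose-normalised po AUCinf over dose-normalised iv AUCinf, only within linear range.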

[18] = Metabolic stability in mouse blood assessed as half life at 5 uM by LC-MS/MS analysis; type: ADME, tissue-based
[19] = Cmax in mouse at 10 mg/kg, po; type: ADME, organism-based; design: dose 10 mg/kg, route oral; conditions: in vivo
[20] = Cmax in mouse at 25 mg/kg, po; type: ADME, organism-based; design: dose 25 mg/kg, route oral; conditions: in vivo
[21] = AUClast in C57BL/6N mouse at 5 mg/kg, iv administered as single dose containing <0.4% Ro-61-8048 by LC-MS/MS analysis; type: ADME, organism-based; design: time 0 - last, dose 5 mg/kg, route intravenous; conditions: plasma; outline: as §2
[22] = Volume of distribution at steady state in C57BL/6N mouse at 5 mg/kg, iv administered as single dose containing <0.4% Ro-61-8048 by LC-MS/MS analysis; type: ADME, organism-based; design: dose 5 mg/kg, route intravenous; conditions: in vivo, read-out: Vdss
Outline: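 Male C57BL/6N mice given 5 mg/kg iv bolus (1 mg/mL, DMSO:PEG400:water 10:50:40, filtered); dosed material carried Ro-61-8048 as impurity, which was also quantified in plasma. LC-MS/MS after acetonitrile/formic acid extraction; composite non-compartmental analysis of mean concentrations (n=3 per time point), C0 back-extrapolated, kel from ≥3 terminal points.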

[23] = Half life in C57BL/6N mouse at 5 mg/kg, iv administered as single dose containing <0.4% Ro-61-8048 by LC-MS/MS analysis; type: ADME, organism-based; design: dose 5 mg/kg, route intravenous; conditions: in vivo; outline: as §2
[24] = test system: Mus musculus; test: Dose normalised AUC in C57BL/6N mouse at 10 mg/kg, po administered via gavage containing <0.4% Ro-61-8048 by LC-MS/MS analysis; type: ADME, organism-based; design: dose 10 mg/kg, route oral; conditions: in vivo; outline: as §1
[25] = test system: Liver; test: Metabolic stability in mouse liver microsomes assessed as half life at 1 uM after 5 to 40 mins by LC-MS/MS analysis

COc1ccc(S(=O)(=O)Nc2nc(-c3cccc([N+](=O)[O-])c3)cs2)cc1OC
AUC(0-t) [1]: 4.3 µM·h
AUC(0-inf) [2]: 4.5 µM·h
AUC/dose [3]: 90000 nM·kg·h/mg
Cmax/dose [4]: 11000 nM
half-life [5]: 5.2 h
microsomal CLint at 5 µM [6]: < 29 µL/min/mg
IC50 [7]: 8 µM
IC50 [8]: > 30 µM
Cmax [9]: 280 nM
AUC(0-t) [10]: 510 µM·h
AUC(0-inf) [11]: 550 µM·h
AUC/dose [12]: 130000 nM·kg·h/mg
clearance [13]: 0.3 mL/min/kg
Vd [14]: 0.15 L/kg
MRT [15]: 8.3 h

COc1ccc(S(=O)(=O)Nc2nc(-c3cccc([N+](=O)[O-])c3)c(CN3CCCCC3)s2)cc1OC
Cmax [16]: 100 nM
Tmax [17]: 0.5 h
half-life at 5 µM [18]: > 2.5 h
Cmax [19]: 1100 nM
Cmax [20]: 3400 nM
AUC(0-t) [21]: 5.2 µM·h
Vd [22]: 0.37 L/kg
half-life [23]: 0.72 h
AUC/dose [24]: 110 nM·kg·h/mg
t1/2 [25]: 0.2 h
